According to ChEMBL document CHEMBL1158473, “Aromatic 2-(thio)ureidocarboxylic acids as a new family of modulators of multidrug resistance-associated protein 1: synthesis, biological evaluation, and structure-activity relationships” (J Med Chem, 2009):
Active and inactive are the calls of the source. The calls are words filed in the database; no cut-off is given here.

Key:
[1] = molecular target: T1, Multidrug resistance-associated protein 1 (Homo sapiens, UniProt P33527); experiment: Inhibition of MRP1 expressed in multidrug resistant human 2008 cells assessed as calcein AM accumulation by fluorescence assay in presence of p-gp and BCRP inhibitor XR9577; assay type: cell-based
Summary of the method: (§1)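 Transfected 2008 MRP1 cells run beside 2008 WT cells, 21000 cells per well in Krebs-HEPES buffer. Cobalt sulfate was added to quench extracellular calcein, plus XR9577 to block P-gp. After 30 min preincubation with compound, calcein AM (final 0.5 μM) was added and fluorescence followed 30 min. Slopes were normalized and fitted by a four-parameter logistic; indomethacin (0.316–178 μM) was included.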

BCRP (ABCG2) = molecular target: T2, BCRP (ABCG2) (Homo sapiens, UniProt Q9UNQ0); experiment: Inhibition of BCRP expressed in human MCF7 MX cells at 31.6 uM by Hoechst 33342 staining relative to 10 uM XR9577; assay type: cell-based; conditions: MCF7 MX cells expressing BCRP, probe Hoechst 33342
T2 sequence (Q9UNQ0 whole entry): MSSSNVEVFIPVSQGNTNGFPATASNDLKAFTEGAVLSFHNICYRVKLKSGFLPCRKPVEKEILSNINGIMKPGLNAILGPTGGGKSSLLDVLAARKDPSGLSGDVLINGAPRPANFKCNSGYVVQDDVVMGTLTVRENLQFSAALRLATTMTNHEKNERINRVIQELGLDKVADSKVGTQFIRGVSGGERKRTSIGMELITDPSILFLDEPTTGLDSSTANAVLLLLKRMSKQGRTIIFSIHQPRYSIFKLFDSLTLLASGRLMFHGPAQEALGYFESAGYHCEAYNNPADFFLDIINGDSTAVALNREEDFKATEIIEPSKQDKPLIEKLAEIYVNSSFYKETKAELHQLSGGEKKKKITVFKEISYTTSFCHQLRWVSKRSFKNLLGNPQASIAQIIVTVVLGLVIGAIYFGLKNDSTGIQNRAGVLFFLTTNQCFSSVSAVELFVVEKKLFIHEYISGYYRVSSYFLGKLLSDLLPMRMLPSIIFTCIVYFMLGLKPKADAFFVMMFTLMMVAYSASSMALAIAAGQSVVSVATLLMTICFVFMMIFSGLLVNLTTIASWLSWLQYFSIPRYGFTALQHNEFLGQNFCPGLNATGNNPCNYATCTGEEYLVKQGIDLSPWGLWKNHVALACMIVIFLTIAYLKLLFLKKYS
Summary of the method: (§2)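 MCF-7 MX cells, with parental MCF-7 alongside, in RPMI 1640 plus 10% FCS. Cells washed in Krebs-HEPES, about 20000 per well, preincubated with compound 30 min at 37 °C, 5% CO2. Hoechst 33342 added and fluorescence (ex 355/em 460 nm) read every 120 s up to 2400 s at 37 °C. Background-subtracted slopes were fitted; XR9577 10 μM served as positive control.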

2008 [2] = experiment: Cytotoxicity against human 2008 cells after 72 hrs by MTT assay; conditions: Homo sapiens, 2008, 72 h
[3] = molecular target: T1, Multidrug resistance-associated protein 1; experiment: Inhibition of MRP1-mediated calcein AM transport expressed in multidrug resistant human 2008 cells assessed as calcein AM accumulation at 100 uM by fluorescence assay in presence of p-gp and BCRP inhibitor XR9577; assay type: cell-based; conditions: human, 2008, 100 µM
[4] = molecular target: T3, Broad substrate specificity ATP-binding cassette transporter ABCG2 (Homo sapiens, UniProt Q9UNQ0); experiment: Inhibition of BCRP expressed in MCF7 MX cells by Hoechst 33342 staining; assay type: cell-based; summary of the method: as §2
T3 sequence (Q9UNQ0 whole entry): T2 sequence (Q9UNQ0 whole entry)

2008 [5] = experiment: Potentiation of vinblastine-induced cytotoxic activity against MRP1-expressing human 2008 cells at 31.6 uM after 72 hrs by MTT assay; assay type: functional, cell-based
Summary of the method: (§3)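 2008 MRP1 cells given a fixed 31.6 μM modulator together with vinblastine or daunorubicin at 0.1 nM–100 μM. Cytostatic alone was tested on 2008 MRP1 and WT cells as control; indomethacin 31.6 μM served as positive control. After 72 h, viability was read by MTT.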

2008 [6] = experiment: Potentiation of daunorubicin-induced cytotoxic activity against MRP1-expressing human 2008 cells at 31.6 uM after 72 hrs by MTT assay; assay type: functional, cell-based; summary of the method: as §3
A2780 ADR [7] = experiment: Inhibition of P-gp expressed in human A2780/ADR cells assessed as calcein AM accumulation a 31.6 uM by fluorescence assay; assay type: cell-based
Summary of the method: (§4)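 P-gp-overexpressing A2780/ADR cells, with wild-type A2780 alongside. Calcein AM accumulation run as in the MRP1 assay (30 min preincubation, final 0.5 μM calcein AM, 30 min reading) but without cobalt or XR9577. XR9577 10 μM served as positive control.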

A2780 ADR [8] = experiment: Inhibition of P-gp expressed in human A2780/ADR cells assessed as calcein AM accumulation a 100 uM by fluorescence assay; assay type: cell-based; summary of the method: as §4
2008 [9] = experiment: Cytotoxicity against human 2008 cells after 24 hrs by MTT assay; assay type: cell-based; conditions: Homo sapiens, 2008, 24 h
[10] = molecular target: T1, Multidrug resistance-associated protein 1; experiment: Inhibition of MRP1; summary of the method: as §1

T1 sequence (P33527 whole entry): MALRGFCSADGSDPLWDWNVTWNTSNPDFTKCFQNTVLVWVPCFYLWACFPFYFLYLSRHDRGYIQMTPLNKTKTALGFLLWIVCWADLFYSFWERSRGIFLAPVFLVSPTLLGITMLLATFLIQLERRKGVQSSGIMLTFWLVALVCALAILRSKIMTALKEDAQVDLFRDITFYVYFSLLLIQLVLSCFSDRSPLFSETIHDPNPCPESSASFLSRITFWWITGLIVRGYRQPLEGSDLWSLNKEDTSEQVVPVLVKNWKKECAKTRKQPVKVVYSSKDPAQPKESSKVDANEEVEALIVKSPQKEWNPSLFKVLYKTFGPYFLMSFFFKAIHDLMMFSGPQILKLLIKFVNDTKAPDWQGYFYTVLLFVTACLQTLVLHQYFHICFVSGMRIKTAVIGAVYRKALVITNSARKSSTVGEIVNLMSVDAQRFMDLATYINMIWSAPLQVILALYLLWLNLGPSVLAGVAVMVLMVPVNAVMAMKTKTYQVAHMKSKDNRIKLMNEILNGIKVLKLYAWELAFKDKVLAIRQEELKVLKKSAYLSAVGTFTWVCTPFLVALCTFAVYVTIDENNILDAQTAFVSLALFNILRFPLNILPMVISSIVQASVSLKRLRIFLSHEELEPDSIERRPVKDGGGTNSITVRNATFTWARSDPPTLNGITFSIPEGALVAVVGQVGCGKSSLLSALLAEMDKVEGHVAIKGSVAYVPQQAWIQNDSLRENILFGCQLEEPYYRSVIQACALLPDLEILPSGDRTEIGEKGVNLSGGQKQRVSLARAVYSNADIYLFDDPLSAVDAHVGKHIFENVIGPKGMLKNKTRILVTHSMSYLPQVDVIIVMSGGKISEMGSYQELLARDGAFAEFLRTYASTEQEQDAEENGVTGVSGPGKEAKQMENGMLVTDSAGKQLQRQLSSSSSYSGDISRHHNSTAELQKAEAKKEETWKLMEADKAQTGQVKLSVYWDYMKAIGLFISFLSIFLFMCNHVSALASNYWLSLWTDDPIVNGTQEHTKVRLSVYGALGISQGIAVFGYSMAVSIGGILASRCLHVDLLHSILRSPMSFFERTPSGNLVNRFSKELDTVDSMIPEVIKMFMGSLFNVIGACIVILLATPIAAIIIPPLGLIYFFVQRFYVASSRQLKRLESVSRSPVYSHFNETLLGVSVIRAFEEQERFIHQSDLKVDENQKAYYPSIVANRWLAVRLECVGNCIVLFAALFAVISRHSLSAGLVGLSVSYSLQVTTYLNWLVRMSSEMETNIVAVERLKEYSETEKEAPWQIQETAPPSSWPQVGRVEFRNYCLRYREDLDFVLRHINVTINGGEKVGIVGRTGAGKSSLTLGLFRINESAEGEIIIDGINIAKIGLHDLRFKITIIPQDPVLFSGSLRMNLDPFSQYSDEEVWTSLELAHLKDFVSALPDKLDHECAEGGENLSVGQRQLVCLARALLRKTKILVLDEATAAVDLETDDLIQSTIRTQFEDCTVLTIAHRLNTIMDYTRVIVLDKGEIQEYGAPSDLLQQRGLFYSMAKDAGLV

Row | SMILES | IC50 [1] [µM] | inhibition (INH) [3] | IC50 2008 [2] [µM] | other results
1 | CCN(CC)C(=S)Nc1sc2c(c1C(=O)O)CCC2 | 2.56 |  | > 100 | inhibition at 31.6 µM (BCRP (ABCG2)): 25%
2 | CCN(CC)C(=O)Nc1sc2c(c1C(=O)O)CCCC2 |  |  | > 100 | inhibition at 31.6 µM (BCRP (ABCG2)): 25%
3 | CCN(CC)C(=S)Nc1sc(C(N)=O)c(C)c1C(=O)O | > 100 |  |  | 
4 | CCN(CC)C(=S)Nc1scc(C(C)C)c1C(=O)O | 14.5 |  |  | 
5 | CN(Cc1ccccc1)C(=S)Nc1ccccc1C(=O)O | 29.1 |  |  | 
6 | CN(CCc1ccccc1)C(=S)Nc1ccccc1C(=O)O | 24 |  |  | 
7 | CCN(CC)C(=S)Nc1sc2c(c1C(=O)O)CCCC2 | 2.71 |  | > 100 | inhibition at 31.6 µM (BCRP (ABCG2)): 25%
8 | O=C(O)c1ccccc1NC(=S)N1CCNCC1 | 20.7 |  |  | 
9 | CN(C)C(=S)Nc1sc2c(c1C(=O)O)CCCC2 |  | Not Active |  | 
10 | CC(C)NC(=O)Nc1sc2c(c1C(=O)O)CCCC2 |  | Not Active |  | 
11 | CN(C(=S)Nc1sccc1C(=O)O)C1CCCCC1 | 4.51 |  | > 100 | IC50 [4]: 10.2 µM; Activity 2008 [5]: inactive; Activity 2008 [6]: inactive
12 | Cc1sc(NC(=S)N(C)C2CCCCC2)c(C(=O)O)c1C | 4.19 |  | > 100 | inhibition at 31.6 µM (BCRP (ABCG2)): 25%
13 | O=C(O)c1c(NC(=S)N2CCOCC2)sc2ccccc12 |  | Not Active |  | 
14 | CCN(CC)C(=S)Nc1sc(C)c(C)c1C(=O)O | 20.4 |  |  | 
15 | CN(C(=S)Nc1ccccc1C(=O)O)C1CCCCC1 |  |  | > 100 | inhibition at 31.6 µM (BCRP (ABCG2)): < 20%
16 | CN(C(=S)Nc1sc2ccccc2c1C(=O)O)C1CCCCC1 | 1.23 |  | > 100 | inhibition at 31.6 µM (BCRP (ABCG2)): 25%
17 | CN(C(=O)Nc1ccccc1C(=O)O)C1CCCCC1 |  |  | > 100 | inhibition at 31.6 µM (BCRP (ABCG2)): 25%
18 | CCN(CC)C(=O)Nc1sc2c(c1C(=O)O)CCC2 |  |  | > 100 | inhibition at 31.6 µM (BCRP (ABCG2)): 25%

Row | SMILES | IC50 [1] [µM] | inhibition (INH) [3] | IC50 2008 [2] [µM] | other results
19 | O=C(O)c1c(-c2ccccc2)csc1NC(=S)N1CCOCC1 |  | Not Active |  | 
20 | CCN(CC)C(=S)Nc1ccsc1C(=O)O | 4.18 |  |  | inhibition at 31.6 µM (BCRP (ABCG2)): 25%; IC50 2008 [9]: > 100 µM
21 | CCN(CC)C(=S)Nc1sc2c(c1C(=O)O)CCCCC2 | 5.97 |  | > 100 | inhibition at 31.6 µM (BCRP (ABCG2)): 25%
22 | Cc1ccc(NC(=O)N2CCOCC2)c(C(=O)O)c1 |  | Not Active |  | 
23 | Cc1ccc(NC(=O)N(C)C2CCCCC2)c(C(=O)O)c1 | 22.8 |  |  | 
24 | CN1CCN(C(=S)Nc2sc3c(c2C(=O)O)CCCC3)CC1 |  | Not Active |  | 
25 | CN(C(=S)Nc1ccccc1C(=O)O)c1ccccc1 | 198 |  |  | 
26 | CCN(CC)C(=S)Nc1sc2c(c1C(=O)O)C(C)CCC2 (racemic) | 4.06 |  | > 100 | IC50 [4]: 9.1 µM
27 | O=C(O)c1c(NC(=O)N2CCOCC2)sc2c1CCCC2 |  | Not Active |  | 
28 | O=C(O)c1ccccc1NC(=S)N1CCOCC1 |  | Not Active |  | 
29 | O=C(O)c1ccccc1NC(=S)N1CCCC1 | 18.3 |  |  | 
30 | Cc1cc(NC(=O)N2CCOCC2)c(C(=O)O)cc1C | 43.4 |  |  | 
31 | O=C(O)c1c(NC(=S)N2CCOCC2)sc2c1CCCC2 |  | Not Active |  | 
32 | Cc1sc(NC(=S)N2CCOCC2)c(C(=O)O)c1C | 18.3 |  |  | 
33 | COc1cc(C2Oc3cc(-c4oc5cc(O)cc(O)c5c(=O)c4O)ccc3OC2CO)ccc1O (stereo not given) [DEHYDROSILYLBIN] |  |  |  | IC50 [10]: 1.1 µM
34 | CCN(CC)C(=O)Nc1cc2ccccc2cc1C(=O)O |  |  | > 100 | 
35 | O=C(O)c1cc(-c2ccccc2)sc1NC(=S)N1CCOCC1 | 27.5 |  |  | 

More lines, main results first:

Row | IC50 [1] [µM] | inhibition (INH) [3] | SMILES | IC50 2008 [2] [µM] | other results
36 | 43.1 |  | O=C(O)c1ccccc1NC(=O)N1CCCC1 |  | 
37 | 21.6 |  | CCN(CC)C(=S)Nc1ccccc1C(=O)O |  | 
38 |  | Not Active | CN(C(=O)Nc1ccccc1C(=O)O)c1ccccc1 |  | 
39 |  | Not Active | Cc1ccc(NC(=O)N(C)c2ccccc2)c(C(=O)O)c1 |  | 
40 |  | Not Active | COC(=O)CN(C)C(=O)Nc1ccccc1C(=O)O |  | 
41 |  | Not Active | Cc1ccc(NC(=O)N(C)Cc2ccccc2)c(C(=O)O)c1 |  | 
42 | 14.3 |  | CCN(CC)C(=S)Nc1sc(-c2ccccc2)cc1C(=O)O | > 100 | inhibition (A2780 ADR [7]): 20%; inhibition (A2780 ADR [8]): 40%
43 | 4.46 |  | CCN(CC)C(=S)Nc1sccc1C(=O)O | > 100 | inhibition at 31.6 µM (BCRP (ABCG2)): 25%
44 |  | Not Active | CN(CCc1ccccc1)C(=O)Nc1ccccc1C(=O)O |  | 
45 | 42.6 |  | CN(Cc1ccccc1)C(=O)Nc1ccccc1C(=O)O |  | 
46 | 26.4 |  | CCN(CC)C(=O)Nc1ccccc1C(=O)O |  | 
47 |  | Not Active | O=C(O)c1ccccc1NC(=O)N1CCOCC1 |  | 
48 |  | Not Active | Cc1ccc(NC(=O)N(C)CCc2ccccc2)c(C(=O)O)c1 |  | 
49 | 0.932 |  | CCN(CC)C(=S)Nc1sc2ccccc2c1C(=O)O | > 100 | IC50 [4]: 6.16 µM; Activity 2008 [5]: inactive; Activity 2008 [6]: inactive
